Laboratory results reported in ChEMBL document CHEMBL4130516, “Immunomodulatory Polyketides from a Phoma-like Fungus Isolated from a Soft Coral” (J Nat Prod, 2017).
Calls of active or inactive are those of the source. The rule behind the calls is not given here.

Experiments:
Splenocyte [1] = assay: Induction of apoptosis in Con A-stimulated C57BL/6 mouse splenocytes at 3 uM by flow cytometry; format: cell-based
How it was run: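 C57BL/6 mouse splenocytes (2 × 10^6 cells/mL) were incubated with compounds at 3 μM for 24 h, with Con A (5 μg/mL) as positive control. Cells were washed with PBS and immediately analysed for apoptosis by flow cytometry.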

Daoy = assay: Cytotoxicity in human DaOY cells assessed as reduction in cell viability at 30 uM incubated for CellTiter-Blue cell viability assay; format: functional, cell-based
How it was run: (§1)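 Cells were treated with compounds at 30 μM for 48 h at 37 °C in 5% CO2. Media were DMEM + 10% FBS for A549, HCT116 and MCF-7, and MEM for DAOY. Adriamycin was the positive control. Relative viability was read by CellTiter-Blue at 530/590 nm.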

MCF7 = assay: Cytotoxicity in human MCF7 cells assessed as reduction in cell viability at 30 uM incubated for CellTiter-Blue cell viability assay; format: functional, cell-based; how it was run: as §1
HCT-116 = assay: Cytotoxicity in human HCT116 cells assessed as reduction in cell viability at 30 uM incubated for CellTiter-Blue cell viability assay; format: functional, cell-based; how it was run: as §1
A549 = assay: Cytotoxicity in human A549 cells assessed as reduction in cell viability at 30 uM incubated for CellTiter-Blue cell viability assay; format: functional, cell-based; how it was run: as §1
Splenocyte [2] = assay: Immunomodulatory activity in Con A-stimulated C57BL/6 mouse splenocytes assessed as increase in CD3+T cell proliferation at 3 uM by PE-CD3 staining based flow cytometry; format: functional
How it was run: (§2)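 C57BL/6 mouse splenocytes, Con A-stimulated (Con A 5 μg/mL as control), were incubated with compounds at 3 μM for 24 h. Cells were stained with PE-CD3, FITC-CD4 and PerCP/Cy5.5-CD8. Flow cytometry gave the percentage of CD3+, CD4+ and CD8+ T cells and the CD4+/CD8+ ratio. Values are means ± SD, n = 3.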

Splenocyte [3] = assay: Immunomodulatory activity in C57BL/6 mouse splenocytes assessed as increase in CD3+T cell proliferation at 3 uM by PE-CD3 staining based flow cytometry; format: functional
Splenocyte [4] = assay: Immunomodulatory activity in Con A-stimulated C57BL/6 mouse splenocytes assessed as increase in ratio of CD4+/[…] cells at 3 uM by PE-CD3 staining based flow cytometry; format: functional, cell-based; how it was run: as §2

Row | SMILES | Activity (Splenocyte [1]) | Activity (Daoy) | Activity (MCF7) | Activity (HCT-116) | Activity (A549) | Activity (Splenocyte [2]) | Activity (Splenocyte [3]) | Activity (Splenocyte [4])
1 | C[C@@]1(O)CC[C@H]2[C@H](C1)[C@@H]1O[C@@H]1[C@@]1(C)OC(=O)CC[C@]21C | Non-Toxic | inactive | inactive | inactive | inactive |  |  | 
2 | C[C@@]1(O)CC[C@H]2[C@@H](C=C[C@@]3(C)OC(=O)CC[C@]23C)C1 | Non-Toxic | inactive | inactive | inactive | inactive | inactive | inactive | 
3 | CC(=O)OCCC(=O)[C@]1(C)[C@H]2CC[C@H](C)C[C@@H]2[C@H](Cl)[C@@H](O)[C@@]1(C)O | Non-Toxic | inactive | inactive | inactive | inactive |  |  | 
4 | C[C@@]1(O)CC[C@H]2[C@@H](C=C[C@@]3(C)OC(=O)C[C@H](O)[C@]23C)C1 | Non-Toxic | inactive | inactive | inactive | inactive | inactive | inactive | Active
5 | C[C@H]1CC[C@H]2[C@@H](C=C[C@@](C)(O)[C@]2(C)C(=O)CCO)C1 | Non-Toxic | inactive | inactive | inactive | inactive | Active | Active | 
6 | CC(=O)[C@@]1(C)C(C)=C[C@H](O)[C@H]2C[C@](C)(O)CC[C@@H]21 | Non-Toxic | inactive | inactive | inactive | inactive |  |  | Active
7 | CC(=O)[C@]1(C)[C@H]2CC[C@@](C)(O)C[C@@H]2C=C[C@@]1(C)O | Non-Toxic | inactive | inactive | inactive | inactive | inactive | inactive | 
8 | C[C@H]1CC[C@H]2[C@H](C1)[C@H](Cl)[C@@H](O)[C@@](C)(O)[C@]2(C)C(=O)CCO | Non-Toxic | inactive | inactive | inactive | inactive | inactive | inactive | Active
9 | C[C@@]1(O)CC[C@H]2[C@](O)(C1)[C@@H]1O[C@@H]1[C@@]1(C)OC(=O)CC[C@]21C | Non-Toxic | inactive | inactive | inactive | inactive | Active | Active | 
10 | CC(=O)[C@]1(C)[C@H]2CC[C@H](C)C[C@@H]2[C@H](Cl)[C@@H](O)[C@@]1(C)O | Non-Toxic | inactive | inactive | inactive | inactive |  |  | 
11 | C[C@H]1CC[C@H]2[C@H](C1)[C@@H](O)[C@@H]1O/C(=C\C=O)[C@@]2(C)[C@]1(C)O | Non-Toxic | inactive | inactive | inactive | inactive |  |  | 
12 | C[C@@]1(O)CC[C@H]2[C@@H](C=C[C@]3(C)OCC[C@H](O)[C@]23C)C1 | Non-Toxic | inactive | inactive | inactive | inactive | inactive | inactive | 
13 | C[C@H]1CC[C@H]2[C@@H](C=C[C@@](C)(O)[C@]2(C)C(=O)O)C1 | Non-Toxic | inactive | inactive | inactive | inactive | Active | Active | 
14 | CC(=O)OCCC(=O)[C@]1(C)[C@H]2CC[C@H](C)C[C@@H]2C=C[C@@]1(C)O | Non-Toxic | inactive | inactive | inactive | inactive | inactive | inactive | Active
15 | CC(=O)OCCC(=O)[C@]1(C)[C@H]2CC[C@@](C)(O)C[C@@H]2C=C[C@@]1(C)O | Non-Toxic | inactive | inactive | inactive | inactive |  |  | 
16 | C[C@H]1CC[C@H]2C(=C[C@@H](O)[C@@](C)(O)[C@]2(C)C(=O)CCO)C1 | Non-Toxic | inactive | inactive | inactive | inactive | inactive | inactive | 
